Laboratory results: ChEMBL document CHEMBL3045217, “Factors affecting the synergy of thiabendazole, sodium bicarbonate, and heat to control postharvest green mold of citrus fruit” (J Agric Food Chem, 2008)

Tests used:
Fruit [1] = test: Drug residues in Citrus sinensis cvs. Valencia late (Valencia oranges) at 200 mg/L treated for 1 min at 50 degC postharvest measured immediately post-drug treatment by GC analysis; type: ADME
How it was run: (§1)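 'Valencia' oranges were dipped 1 min in TBZ at 600 mg/L (20 °C, ±0.5, 1 or 2% wt/vol SBC), 400 mg/L (40 °C, ±SBC) or 200 mg/L (50 °C, alone), then air-dried. They were sampled at 0, 10 and 20 days at 17 °C. Peel of five fruit was frozen, and 5 g of homogenate was extracted with ethyl acetate/hexane (1/1) plus NaCl. The extract was dried under N2, taken up in acetone and analysed by GC. Results are mg/kg on a whole-fruit basis.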

Penicillium digitatum [2] = test: (§2) Fungicidal activity against TBZ-sensitive Penicillium digitatum infected Valencia oranges assessed as postharvest green mold incidence at 600 mg/L treated for 1 min at 20 degC at 20 hr after fungal conidial inoculation measured after 7 days of storage at 20 degC in presence of 0.5% SBC (water Rvb = 64.2%); type: functional
How it was run: (§3)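 Fruit were surface-disinfected in 1 g/L hypochlorite for 30 s, rinsed, dried, then wounded twice equatorially (2 mm × 2 mm rod). Inoculation was a 1 min dip in P. digitatum conidia, 1 × 10^5 conidia/mL final. Fruit were held 20 h at 20 °C and 90% RH, dipped 1 min (SBC wt/vol), and air-dried. Storage was 20 °C, 90% RH. Decay incidence (% fruit with lesions) was scored at 5 d for mandarins and 7 d for oranges. Three replicates of 40 fruit were used; arcsin-transformed data were compared by LSD, p ≤ 0.05.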

Penicillium digitatum [3] = test: Fungicidal activity against Penicillium digitatum infected Valenica oranges assessed as fruit weight loss at 600 mg/L treated for 1 min at 20 degC postharvest at 20 hr after fungal conidial inoculation measured after 14 days of storage at 17 degC (water Rvb = 5.62%); type: functional
Penicillium digitatum [4] = test: (§4) Fungicidal activity against TBZ-sensitive Penicillium digitatum infected Valencia oranges assessed as postharvest green mold incidence at 400 mg/L treated for 1 min at 40 degC at 20 hr after fungal conidial inoculation measured after 7 days of storage at 20 degC in presence of 1% SBC (water Rvb = 29.2%); type: functional; how it was run: as §3
Penicillium digitatum [5] = test: as §2, with “2%” for “0.5%”, “20.8%)” for “64.2%)”; type: functional; how it was run: as §3
Fruit [6] = test: Drug residues in Citrus sinensis cvs. Valencia late (Valencia oranges) at 600 mg/L treated for 1 min at 20 degC postharvest measured after 20 days of storage at 17 degC in presence of 1% SBC by GC analysis; type: ADME; how it was run: as §1
Penicillium digitatum [7] = test: Fungicidal activity against Penicillium digitatum infected Valenica oranges assessed as fruit weight loss at 600 mg/L treated for 1 min at 20 degC postharvest at 20 hr after fungal conidial inoculation measured after 14 days of storage at 17 degC in presence of 1% SBC (water Rvb = 7.65%); type: functional
Penicillium digitatum [8] = test: Fungicidal activity against Penicillium digitatum infected Valenica oranges assessed as fruit weight loss at 600 mg/L treated for 1 min at 20 degC postharvest at 20 hr after fungal conidial inoculation measured after 7 days of storage at 17 degC in presence of 0.5% SBC (water Rvb = 3.90%); type: functional
Inner fruit = test: Drug residues in Citrus sinensis cvs. Salustiana (Salustiana oranges) inner fruit at 600 mg/L treated for 3 min at 20 degC postharvest measured after overnight incubation at 17 degC by GC analysis; type: ADME; conditions: 0.05 h
How it was run: (§5)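 'Salustiana' oranges were washed with water and air-dried. They were dipped 1 or 3 min in TBZ 600 mg/L at 20 or 50 °C, or 1 min in TBZ 600 mg/L plus 2% SBC at 20 °C, then dried overnight at 17 °C in the dark. Surface residue was taken by water extraction and wax residue by chloroform extraction. Inner residue was measured in fruit after both extractions. Extracts were dried under N2, taken up in acetone and analysed by GC. Values are mg/kg on a whole-fruit basis.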

Fruit [9] = test: Drug residues in Citrus sinensis cvs. Valencia late (Valencia oranges) at 200 mg/L treated for 1 min at 50 degC postharvest measured after 10 days of storage at 17 degC by GC analysis; type: ADME; how it was run: as §1
Fruit [10] = test: Drug residues in Citrus sinensis cvs. Valencia late (Valencia oranges) at 600 mg/L treated for 1 min at 20 degC postharvest measured immediately post-drug treatment in presence of 1% SBC by GC analysis; type: ADME; how it was run: as §1
Fruit [11] = test: Drug residues in Citrus sinensis cvs. Valencia late (Valencia oranges) at 400 mg/L treated for 1 min at 40 degC postharvest measured immediately post-drug treatment in presence of 2% SBC by GC analysis; type: ADME; how it was run: as §1
Penicillium digitatum [12] = test: as §4, with “Nova mandarins” for “Valencia oranges”, “5” for “7”, “2%” for “1%”, “88.3%)” for “29.2%)”; type: functional; how it was run: as §3
Penicillium digitatum [13] = test: Fungicidal activity against TBZ-resistant Penicillium digitatum infected Nova mandarins assessed as postharvest green mold incidence at 200 mg/L treated for 1 min at 50 degC at 20 hr after fungal conidial inoculation measured after 5 days of storage at 20 degC (water Rvb = 95.0%); type: functional
Fruit [14] = test: Drug residues in Citrus sinensis cvs. Valencia late (Valencia oranges) at 600 mg/L treated for 1 min at 20 degC postharvest measured after 20 days of storage at 17 degC by GC analysis; type: ADME; how it was run: as §1
Penicillium digitatum [15] = test: Fungicidal activity against TBZ-sensitive Penicillium digitatum infected Valencia oranges assessed as postharvest green mold incidence at 400 mg/L treated for 1 min at 40 degC at 20 hr after fungal conidial inoculation measured after 7 days of storage at 20 degC (water Rvb = 66.7%); type: functional
Penicillium digitatum [16] = test: Fungicidal activity against TBZ-resistant Penicillium digitatum infected Valencia oranges assessed as postharvest green mold incidence at 600 mg/L treated for 1 min at 20 degC at 20 hr after fungal conidial inoculation measured after 7 days of storage at 20 degC (water Rvb = 96.7%); type: functional
Penicillium digitatum [17] = test: as §2, with “TBZ-resistant” for “TBZ-sensitive”, “85.8%)” for “64.2%)”; type: functional
Penicillium digitatum [18] = test: as §2, with “Nova mandarins” for “Valencia oranges”, “5” for “7”, “100%)” for “64.2%)”; type: functional; how it was run: as §3
Penicillium digitatum [19] = test: Fungicidal activity against Penicillium digitatum infected Valenica oranges assessed as fruit weight loss at 400 mg/L treated for 1 min at 40 degC postharvest at 20 hr after fungal conidial inoculation measured after 14 days of storage at 17 degC (water Rvb = 6.24%); type: functional
Fruit surface = test: Drug residues on Citrus sinensis cvs. Salustiana (Salustiana oranges) fruit surface at 600 mg/L treated for 1 min at 50 degC postharvest measured after overnight incubation at 17 degC by GC analysis; type: ADME; how it was run: as §5

c1ccc2[nH]c(-c3cscn3)nc2c1 [THIABENDAZOLE]
Drug uptake (Fruit [1]): 0.45 mg/kg
Activity (Penicillium digitatum [2]): 18.3%
Activity (Penicillium digitatum [3]): 6.33%
Activity (Penicillium digitatum [4]): 5%
Activity (Penicillium digitatum [5]): 2.5%
Drug uptake (Fruit [6]): 1.4 mg/kg
Activity (Penicillium digitatum [7]): 8.47%
Activity (Penicillium digitatum [8]): 4.28%
Drug uptake (Inner fruit): 0.13 mg/kg
Drug uptake (Fruit [9]): 0.43 mg/kg
Drug uptake (Fruit [10]): 1.31 mg/kg
Drug uptake (Fruit [11]): 0.74 mg/kg
Activity (Penicillium digitatum [12]): 3.3%
Activity (Penicillium digitatum [13]): 65%
Drug uptake (Fruit [14]): 1.54 mg/kg
Activity (Penicillium digitatum [15]): 14.2%
Activity (Penicillium digitatum [16]): 78.3%
Activity (Penicillium digitatum [17]): 38.3%
Activity (Penicillium digitatum [18]): 0%
Activity (Penicillium digitatum [19]): 6.26%
Drug uptake (Fruit surface): 0.66 mg/kg
